Reference: paper PMC5955795 (Antiviral research, 2018)
Structures can show the parent of a compound that is named as a salt. Where two headings read alike, the source gives them in different places. Blank lines part the entries; values can stand above or below the molecule they belong to.

Key:
[1] = system: R5X4 dual-tropic HIV-1 (strain 89.6); type: cell-based; conditions: seven days, n=4
HIV-infected CD4 T cells = type: cell-based, human; conditions: 1μg/ml drug, seven days, n=4
[2] = type: in vivo, human
[3] = system: R5X4 dual-tropic HIV-1 (strain 89.6); type: cell-based; conditions: 1μg/ml drug, seven days, n=3
How it was run: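 Anti-CD3 (1μg/ml plate-bound) plus IL2 (100ng/ml) stimulated CD4 T cells for 48 hrs at 37°C/5%CO2. Cells were infected at MOI 0.1 for 48 hrs with IL2, then 5×10^5 were seeded directly onto mature adipocytes differentiated from 5×10^4 preadipocytes/well. Co-culture ran seven days with IL-2 and drug. Read-out was intracellular p24 by flow cytometry (clone KC57) after viability dye; singlet wells per condition.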

[4] = set-up: species or system rhesus macaques; conditions: rhesus monkey, in vivo, sc
[5] = system: R5X4 dual-tropic HIV-1 (strain 89.6); type: cell-based; conditions: 0.1-1μg/ml TDF, seven days, n=6
[6] = system: R5X4 dual-tropic HIV-1 (strain 89.6); type: cell-based; conditions: 0.1-1μg/ml TDF, seven days, n=6; remark: listed apart in the source
[7] = system: R5X4 dual-tropic HIV-1 (strain 89.6); type: cell-based; conditions: 0.1-1μg/ml TDF, n=5
How it was run: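 Infected CD4 T cells (5×10^5; anti-CD3/IL2-activated, MOI 0.1) were placed in 0.4μm-pore transwells above mature adipocytes in adipocyte maintenance medium. Drug was added to the lower wells just before, with 100ng/ml IL-2, for 6-7 days. Read-out was supernatant p24 by ELISA, reported as percent change relative to untreated. Singlet wells; experiments repeated with different donor cells; mean±sem.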

[8] = direct contact co-culture with adipocytes

SMILES: CC(C)OC(=O)[C@H](C)N[P@](=O)(CO[C@H](C)Cn1cnc2c(N)ncnc21)Oc1ccccc1 [TAF, tenofovir alafenamide]
reduced HIV replication (intracellular p24) ([1]; 0.1-1μg/ml TAF, in the presence of adipocytes): 1-64%
reduced HIV replication (intracellular p24) ([1]; 0.1-1μg/ml TAF, medium alone): 40-98%
CD69+p24+ expression (HIV-infected CD4 T cells; co-culture with adipocytes): 8-12%
CD69+p24+ expression (HIV-infected CD4 T cells; medium alone): < 2%

intracellular concentration in PBMC ([2]; Pt.05): undetectable
intracellular concentration in subcutaneous AT-SVF cells ([2]; Pt.05): 339 fmol/million cells
SMILES: COc1cc2c(cc1Cc1cccc(Cl)c1F)c(=O)c(C(=O)O)cn2[C@H](CO)C(C)C [elvitegravir]

SMILES: C[C@H](Cn1cnc2c(N)ncnc21)OCP(=O)(O)O [tenofovir]
reduced HIV replication (intracellular p24) ([1]; 1-5μg/ml tenofovir, in the presence of adipocytes): 5-43%
reduced HIV replication (intracellular p24) ([1]; 1-5μg/ml tenofovir, medium alone): 65-91%
CD69+p24+ expression (HIV-infected CD4 T cells; co-culture with adipocytes): 8-12%
CD69+p24+ expression (HIV-infected CD4 T cells; medium alone): < 2%
HIV production (p24+) [3, 8]: 55-60%
HIV production (p24+) ([3]; medium alone): 15-16 % p24+

intracellular concentration in lymph node cells ([2]; Pt.06): undetectable
intracellular concentration in visceral adipocytes ([2]; Pt.06): undetectable
SMILES: Nc1nc(NC2CC2)c2ncn([C@H]3C=C[C@@H](CO)C3)c2n1 [abacavir]

intracellular concentration in visceral AT-SVF cells ([2]; Pt.01): undetectable
intracellular concentration in lymph node cells ([2]; Pt.03): 793 fmol/million cells
intracellular concentration in subcutaneous AT-SVF cells ([2]; Pt.03): 129 fmol/million cells
intracellular concentration in subcutaneous adipocytes ([2]; Pt.03): 151 fmol/million cells
intracellular concentration in lymph node cells ([2]; Pt.04): 749 fmol/million cells
intracellular concentration in subcutaneous AT-SVF cells ([2]; Pt.04): 1,439 fmol/million cells
intracellular concentration in subcutaneous adipocytes ([2]; Pt.04): 382 fmol/million cells
intracellular concentration in subcutaneous AT-SVF cells ([2]; Pt.07): 4 fmol/million cells
concentration in serum ([2]; Pt.08): 1,324 ng/ml
intracellular concentration in PBMC ([2]; Pt.08): 46 fmol/million cells
intracellular concentration in lymph node cells ([2]; Pt.08): 17 fmol/million cells
intracellular concentration in subcutaneous AT-SVF cells ([2]; Pt.08): 449 fmol/million cells
intracellular concentration in subcutaneous adipocytes ([2]; Pt.08): 363 fmol/million cells
SMILES: C[C@@H]1CCO[C@H]2Cn3cc(C(=O)NCc4ccc(F)cc4F)c(=O)c(O)c3C(=O)N12 [dolutegravir]

concentration in serum ([2]; human, in vivo): 37 ng/mL
intracellular concentration in tissues examined (tissue not specified) ([2]; human, in vivo): undetectable
intracellular concentration in visceral AT-SVF cells ([2]; human, in vivo): undetectable
SMILES: Nc1ccn([C@@H]2CS[C@H](COP(=O)(O)OP(=O)(O)OP(=O)(O)O)O2)c(=O)n1 [3TC-TP]

intracellular concentration in tissues examined (tissue not specified) ([2]; human, in vivo): undetectable
intracellular concentration in visceral AT-SVF cells ([2]; human, in vivo): undetectable
SMILES: Nc1nc(=O)c2ncn([C@H]3C=C[C@@H](COP(=O)(O)OP(=O)(O)OP(=O)(O)O)C3)c2[nH]1 [CBV-TP]

intracellular concentration in tissues examined (tissue not specified) ([2]; Pt.07): undetectable
SMILES: COC(=O)N[C@H](C(=O)N[C@@H](Cc1ccccc1)[C@@H](O)CN(Cc1ccc(-c2ccccn2)cc1)NC(=O)[C@@H](NC(=O)OC)C(C)(C)C)C(C)(C)C [atazanavir]

intracellular concentration in PBMC [4]: 700-1,400 fmol/million cells
intracellular concentration in lysates of AT-SVF fractions [4]: undetectable
intracellular concentration in lysates of adipocyte fractions [4]: undetectable
concentration in serum ([2]; human, in vivo): 2,687 ng/ml
intracellular concentration in PBMC ([2]; human, in vivo): 14,682 fmol/million cells
intracellular concentration in lymph node cells ([2]; human, in vivo): 1,053 fmol/million cells
intracellular concentration in tissues examined (tissue not specified) ([2]; human, in vivo): undetectable
intracellular concentration in subcutaneous AT-SVF cells ([2]; human, in vivo, sc): 4,459 fmol/million cells
intracellular concentration in subcutaneous adipocytes ([2]; human, in vivo, sc): 11 fmol/million cells
SMILES: Nc1nc(=O)n([C@@H]2CS[C@H](COP(=O)(O)OP(=O)(O)OP(=O)(O)O)O2)cc1F [FTC-TP]

intracellular concentration in visceral adipocytes ([2]; Pt.06): 139 fmol/million cells
SMILES: Cc1ccnc2c1NC(=O)c1cccnc1N2C1CC1 [nevirapine]

intracellular concentration in tissues examined (tissue not specified) ([2]; Pt.07): undetectable
SMILES: CC(C)c1nc(CN(C)C(=O)N[C@H](C(=O)N[C@@H](Cc2ccccc2)C[C@H](O)[C@H](Cc2ccccc2)NC(=O)OCc2cncs2)C(C)C)cs1 [ritonavir]

intracellular concentration in PBMC [4]: 80-770 fmol/million cells
intracellular concentration in lysates of AT-SVF fractions [4]: undetectable
intracellular concentration in lysates of adipocyte fractions [4]: undetectable
concentration in serum ([2]; human, in vivo): 246 ng/mL
intracellular concentration in PBMC ([2]; human, in vivo): 633 fmol/million cells
intracellular concentration in tissues examined (tissue not specified) ([2]; human, in vivo): undetectable
intracellular concentration in subcutaneous AT-SVF cells ([2]; human, in vivo, sc): 724 fmol/million cells
intracellular concentration in subcutaneous adipocytes ([2]; human, in vivo, sc): 7 fmol/million cells
SMILES: C[C@@H](Cn1cnc2c(N)ncnc21)OCP(=O)(O)OP(=O)(O)OP(=O)(O)O [TFV-DP]

SMILES: CC(C)OC(=O)OCOP(=O)(CO[C@H](C)Cn1cnc2c(N)ncnc21)OCOC(=O)OC(C)C [TDF, tenofovir disoproxil fumarate]
reduced HIV replication (intracellular p24) ([1]; 0.5-2μg/ml TDF, in the presence of adipocytes): 15-38%
reduced HIV replication (intracellular p24) ([1]; 0.5-2μg/ml TDF, medium alone): 60-95%
effect of Caco-2 cells on antiviral activity [5]: neither preadipocytes or Caco-2 cells significantly affected
CD69+p24+ expression (HIV-infected CD4 T cells; co-culture with adipocytes): 8-12%
CD69+p24+ expression (HIV-infected CD4 T cells; medium alone): < 2%
effect of preadipocytes on antiviral activity [6]: neither preadipocytes or Caco-2 cells significantly affected
reduced HIV replication (extracellular p24 by ELISA) ([7]; in the presence of adipocytes): 4-41%
reduced HIV replication (extracellular p24 by ELISA) ([7]; medium alone): 57-85%
HIV production (p24+) [3, 8]: 55-60%
HIV production (p24+) ([3]; medium alone): 15-16 % p24+
